Usually IC50 stands for the midpoint of a concentration-inhibition curve. Higher therefore signals a need for much substance. What is called ED50 is the dose that gives a 50% effect, or the effect in half of the subjects. The low end stands for greater potency, the high end for weaker potency.

Each structure is given as a SMILES string. Values after ≈ are worked out from the molar mass of the structure shown.

Experiment [1] can be described thus: Growth inhibition of Plasmodium berghei was tested in vivo in male albino mice (Mus musculus) after oral administration of a dose of 10 mg/kg. Conditions: read-out: GI. It is filed as functional. The method, boiled down:
(§1)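 Mice 25 ± 2 g infected iv on day 0 with 2×10^7 P. berghei ANKA-infected donor erythrocytes. Compound dissolved or suspended in 7% Tween-80, 3% ethanol in water, single dose 24 h post-infection (0.01 mL/g), 3 mice/group. Giemsa blood smears at day 3 (72 h post-infection). Parasitemia counted microscopically; reduction calculated versus untreated controls (=100%). ED50/90 determined by dose titration.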

A short description of experiment [2]: Growth inhibition of Plasmodium berghei was tested in vivo in male albino mice (Mus musculus) after subcutaneous administration of a dose of 10 mg/kg. It counts as functional. Conditions: sc, read-out: GI. The method, boiled down:
as §1

For experiment [3], the system named is Plasmodium falciparum. The experiment is described as follows: In vitro antimalarial activity against chloroquine-sensitive Plasmodium falciparum NF54. It is filed as functional, organism-based. The method, boiled down: (§2)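 Asynchronous P. falciparum cultured in human type A+ erythrocytes, RPMI 1640 with 0.5% AlbuMAX, 25 mM HEPES, 25 mM NaHCO3 (pH 7.3), hypoxanthine, neomycin; 37 °C, 3% O2/4% CO2/93% N2. Compounds were dissolved in DMSO and titrated in duplicate over a 64-fold range. Initial parasitemia was 0.75% at 2.5% hematocrit. Growth was read by [3H]hypoxanthine incorporation, with label added 16 h before the end. IC50 was taken by linear interpolation.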

The test system of experiment [4] is Plasmodium falciparum. The experiment is described as follows: In vitro antimalarial activity against chloroquine-resistant Plasmodium falciparum K1. It is filed as functional, organism-based. The method, boiled down:
as §2

A short description of experiment [5]: Effective dose was determined in vivo for 50% parasite (Plasmodium berghei) reduction in the male albino mice after oral administration. It counts as functional. Conditions: Mus musculus. The method, boiled down:
as §1

Experiment [6] can be described thus: Effective dose was determined in vivo for 50% parasite (Plasmodium berghei) reduction in the male albino mice after subcutaneous administration. It is filed as functional. Conditions: Mus musculus, sc; for ED90: in the assay text read “90% parasite” for “50% parasite”. The method, boiled down: as §1
The nature of experiment [7]: Effective dose was determined in vivo for 90% parasite (Plasmodium berghei) reduction in the male albino mice after oral administration. It is filed as functional. Conditions: Mus musculus. The method, boiled down:
as §1

Experiment [8] is described as follows: Growth inhibition of Plasmodium berghei was tested in vivo in male albino mice (Mus musculus) after oral administration of a dose of 100 mg/kg. It is filed as functional. Conditions: read-out: GI. The method, boiled down:
as §1

Experiment [9] can be described thus: Growth inhibition of Plasmodium berghei was tested in vivo in male albino mice (Mus musculus) after subcutaneous administration of a dose of 100 mg/kg. Conditions: sc, read-out: GI. It is filed as functional. The method, boiled down:
as §1

Experiment [10] in a line: Growth inhibition of Plasmodium berghei was tested in vivo in male albino mice (Mus musculus) after oral administration of a dose of 50 mg/kg. It counts as functional. Conditions: read-out: GI. The method, boiled down: as §1
Experiment [11] can be described thus: Growth inhibition of Plasmodium berghei was tested in vivo in male albino mice (Mus musculus) after subcutaneous administration of a dose of 50 mg/kg. It is filed as functional. Conditions: sc, read-out: GI. The method, boiled down: as §1
Experiment [12] can be described thus: Effective dose was determined in vivo for 90% parasite (Plasmodium berghei) reduction in the male albino mice after subcutaneous administration. It is filed as functional. Conditions: Mus musculus, sc. The method, boiled down:
as §1

In the case of `CO/C=C(/C(=O)OC)c1ccccc1/C=C/C=C/c1ccccc1Cl`, the inhibition in vivo at 10 mg/kg is 41% in experiment [1] and 77% in experiment [2]. Also, the IC50 in experiment [3] was determined as 0.09 ng/mL (≈ 0.254 nM); in experiment [4], 0.39 ng/mL (≈ 1.1 nM).
`CO/C=C(/C(=O)OC)c1ccccc1/C=C/C=C/c1ccc(C)cc1C`: the ED50 stood at 1.11 mg/kg in experiment [5] and 0.33 mg/kg in [6]. In addition, the ED90 in experiment [6] was 0.72 mg/kg; in experiment [7] it was 2.65 mg/kg. Besides, the inhibition in vivo at 10 mg/kg in experiment [1] and in experiment [2] was 100% each time. Moreover, the 50% inhibitory concentration (IC50) in experiment [3] was 0.03 ng/mL (≈ 0.0861 nM); in [4] it was 0.05 ng/mL (≈ 0.143 nM).
As for `CO/C=C(/C(=O)OC)c1ccccc1/C=C/C=C/c1ccccc1C(F)(F)F`, the results for the inhibition in vivo at 10 mg/kg in experiment [1] and in experiment [2] were 99% and 100%, respectively. The half-inhibitory concentration (IC50) amounted to 0.06 ng/mL (≈ 0.154 nM) in [3] and 0.15 ng/mL (≈ 0.386 nM) in experiment [4].
As for `CO/C=C(/C(=O)OC)c1ccccc1CSc1ccccc1C(F)(F)F`, the inhibition in vivo at 100 mg/kg in [8] and in experiment [9] was 0% each time. Moreover, the IC50 in experiment [3] amounted to 5.5 ng/mL (≈ 14.4 nM); in [4], 29 ng/mL (≈ 75.8 nM).
Take `CO/N=C(/C(=O)OC)c1ccccc1C#CC#Cc1ccccc1C(F)(F)F`: the inhibition in vivo at 100 mg/kg in experiment [8] and in experiment [9] was 0% each time. Besides, the IC50 in experiment [3] is 1390 ng/mL (≈ 3600 nM); in experiment [4], 2280 ng/mL (≈ 5910 nM).
Turning to `CO/C=C(/C(=O)OC)c1ccccc1/C=C/CSc1ccccc1C(F)(F)F`, the values for the inhibition in vivo at 100 mg/kg in experiment [8] and in experiment [9] were 46% and 91%, respectively. Besides, the figures for the IC50 in [3] and in [4] were 1.75 ng/mL (≈ 4.28 nM) and 2.51 ng/mL (≈ 6.15 nM), respectively.
Taken in the same sequence, the figures for `CO/N=C(/C(=O)OC)c1ccccc1CCCCc1ccccc1C(F)(F)F` were 0%, 0%, 6.4 ng/mL (≈ 16.3 nM) and 15 ng/mL (≈ 38.1 nM).
As for `CO/N=C(/C(=O)OC)c1ccccc1-c1ccc(-c2ccccc2C(F)(F)F)s1`, the inhibition in vivo at 100 mg/kg in experiment [8] and in experiment [9] was 0% in each case. Moreover, the IC50 in experiment [3] stood at 23.7 ng/mL (≈ 56.5 nM); in experiment [4], 60.8 ng/mL (≈ 145 nM).
Turning to `CO/C=C(/C(=O)OC)c1ccccc1/C=C/C=C/c1ccccc1`, the inhibition in vivo at 50 mg/kg in experiment [10] and in experiment [11] was 0% in each case. For the same compound, the IC50 amounted to 0.8 ng/mL (≈ 2.5 nM) in experiment [3] and 3.7 ng/mL (≈ 11.5 nM) in [4].
Consider `CO/C=C(/C(=O)OC)c1ccccc1/C=C/C=C/c1cccc(OC)c1[N+](=O)[O-]`, for which the IC50 in [3] amounted to 0.11 ng/mL (≈ 0.278 nM); in [4], 0.58 ng/mL (≈ 1.47 nM).
Take `CO/C=C(/C(=O)OC)c1ccccc1/C=C/C=C/c1ccc(C(F)(F)F)cc1C(F)(F)F`: the inhibition in vivo at 10 mg/kg in experiment [1] and in experiment [2] was 100% each time. Besides, the IC50 in [3] was 0.06 ng/mL (≈ 0.131 nM); in [4], 0.13 ng/mL (≈ 0.285 nM).
In the case of `CO/C=C(/C(=O)OC)c1ccccc1/C=C/C=C/c1ccc(F)cc1Cl`, the inhibition in vivo at 10 mg/kg was found to be 92% in experiment [1] and 100% in [2]. In addition, the IC50 in [3] came out at 0.06 ng/mL (≈ 0.161 nM); in experiment [4], 0.19 ng/mL (≈ 0.51 nM).
For the compound `CO/C=C(/C(=O)OC)c1ccccc1/C=C/C=C/c1cccc(F)c1`, the inhibition in vivo at 50 mg/kg in experiment [10] and in experiment [11] was 0% each time. In addition, the values for the IC50 in experiment [3] and in experiment [4] were 1.5 ng/mL (≈ 4.43 nM) and 8.4 ng/mL (≈ 24.8 nM), respectively.
Take `CO/C=C(/C(=O)OC)c1ccccc1CO/N=C(\C)c1ccccc1C(F)(F)F`: the inhibition in vivo at 100 mg/kg in [8] and in experiment [9] was 0% throughout. The figures for the IC50 in experiment [3] and in experiment [4] were 0.17 ng/mL (≈ 0.417 nM) and 0.65 ng/mL (≈ 1.6 nM), respectively.
`CO/C=C(/C(=O)OC)c1ccccc1/C=C/C=C/c1ccccc1C#N`: the inhibition in vivo at 100 mg/kg in [8] and in experiment [9] was 0% each time. Also, the IC50 worked out at 0.52 ng/mL (≈ 1.51 nM) in experiment [3] and 1.6 ng/mL (≈ 4.63 nM) in experiment [4].
For `CO/C=C(/C(=O)OC)c1ccccc1/C=C/C=C/c1ccc(Cl)cc1`, the inhibition in vivo at 50 mg/kg in [10] and in experiment [11] was 0% each time. For the same compound, the IC50 in [3] was 0.52 ng/mL (≈ 1.47 nM); in experiment [4], 2 ng/mL (≈ 5.64 nM).
As to `O=C1C(O)=C([C@H]2CC[C@H](c3ccc(Cl)cc3)CC2)C(=O)c2ccccc21` [ATOVAQUONE], the ED50 was 0.05 mg/kg in experiment [5] and 0.04 mg/kg in [6]. Moreover, the ED90 stood at 0.1 mg/kg in experiment [7] and 0.9 mg/kg in experiment [12]. Besides, the half-maximal inhibitory concentration (IC50) in [3] amounted to 0.11 ng/mL (≈ 0.3 nM); in experiment [4], 0.41 ng/mL (≈ 1.12 nM).
`CO/C=C(/C(=O)OC)c1ccccc1/C=C/c1ccccc1C(F)(F)F`: the inhibition in vivo at 100 mg/kg in experiment [8] and in [9] was 0% each time. Also, the IC50 came to 3.01 ng/mL (≈ 8.31 nM) in [3] and 7.8 ng/mL (≈ 21.5 nM) in experiment [4].
Consider `CCN(CC)CCCC(C)Nc1ccnc2cc(Cl)ccc12` (stereo not drawn) [CHLOROQUINE], for which the ED50 was determined as 2.4 mg/kg in experiment [5] and 1.5 mg/kg in experiment [6]. The figures for the ED90 in [7] and in experiment [12] were 5 mg/kg and 3.3 mg/kg, respectively.
Take `CO/N=C(/C(=O)OC)c1ccccc1/C=C/C=C/c1ccccc1C(F)(F)F`: the inhibition in vivo at 100 mg/kg in experiment [8] stood at 46%; in [9], 44%. The concentration for half-maximal inhibition (IC50) came to 0.4 ng/mL (≈ 1.03 nM) in experiment [3] and 1.4 ng/mL (≈ 3.6 nM) in experiment [4].
For the compound `CO/C=C(/C(=O)OC)c1ccccc1/C=C/C=C/c1cccc(Br)c1`, the inhibition in vivo at 50 mg/kg in [10] and in experiment [11] was 0% in each case. In addition, the IC50 in experiment [3] came out at 6.1 ng/mL (≈ 15.3 nM); in [4] it was 31.4 ng/mL (≈ 78.6 nM).
In the case of `CO/C=C(/C(=O)OC)c1ccc(/C=C/C=C/c2ccc(C(F)(F)F)cc2C(F)(F)F)cc1`, the inhibition in vivo at 100 mg/kg in [8] and in experiment [9] was 0% in each case. The IC50 in experiment [3] and in [4] was more than 5000 ng/mL in each case.
Take `CO/C=C(/C(=O)OC)c1ccccc1/C=C/c1ccc(-c2ccccc2C(F)(F)F)o1`: the IC50 in [3] was determined as 0.39 ng/mL (≈ 0.91 nM); in experiment [4], 1.8 ng/mL (≈ 4.2 nM).
As to `CO/N=C(\C(=O)OC)c1ccccc1C#CC#Cc1ccccc1C(F)(F)F`, the inhibition in vivo at 100 mg/kg in experiment [8] and in [9] was 0% throughout. Further, the IC50 in experiment [3] was 10.8 ng/mL (≈ 28 nM); in experiment [4] it was 25.8 ng/mL (≈ 67 nM).
Consider `CO/C=C(/C(=O)OC)c1cccc(/C=C/C=C/c2ccc(C(F)(F)F)cc2C(F)(F)F)c1`, for which the inhibition in vivo at 100 mg/kg in [8] and in experiment [9] was 0% each time. The IC50 in experiment [3] came out at 176 ng/mL (≈ 385 nM); in [4] it was 396 ng/mL (≈ 869 nM).
Regarding `CO/C=C(/C(=O)OC)c1ccccc1CCCCc1ccccc1C(F)(F)F`, the results for the inhibition in vivo at 100 mg/kg in [8] and in experiment [9] were 82% and 99%, respectively. The figures for the IC50 in experiment [3] and in experiment [4] were 0.54 ng/mL (≈ 1.38 nM) and 1.53 ng/mL (≈ 3.9 nM), respectively.
In the case of `CO/C=C(/C(=O)OC)c1ccccc1/C=C/C=C/c1cccc(C(F)(F)F)c1`, the inhibition in vivo at 50 mg/kg in experiment [10] and in [11] was 0% each time. Further, the IC50 in experiment [3] was 7.8 ng/mL (≈ 20.1 nM); in experiment [4], 16.7 ng/mL (≈ 43 nM).
As for `CO/C=C(/C(=O)OC)c1ccccc1/C=C/C=C/c1ccc(Cl)cc1Cl`, the ED50 was found to be 1.07 mg/kg in experiment [5] and 0.69 mg/kg in [6]. Besides, the ED90 in experiment [6] was determined as 1.8 mg/kg; in experiment [7], 4.03 mg/kg. Further, the inhibition in vivo at 10 mg/kg in experiment [1] and in experiment [2] was 100% in each case. The IC50 in [3] stood at 0.03 ng/mL (≈ 0.0771 nM); in experiment [4], 0.1 ng/mL (≈ 0.257 nM).

The record behind these values is ChEMBL document CHEMBL1133699, “Phenyl beta-methoxyacrylates: a new antimalarial pharmacophore” (J Med Chem, 2000).
